Source: paper PMC6900552 (Acta Pharmaceutica Sinica. B, 2019)
Where two headings read alike, the source gives them in different places.

Experiments:
[1] = In vivo cholesterol-lowering assay in HFD-induced hyperlipidemic hamsters; parameters: species or system Syrian hamster; details: 21 days, vs HFD control
Outline: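 Male Syrian hamsters (100–120 g) were acclimatized 7 days, then fed a high-fat diet (0.5% cholesterol) for 1 week. They were randomized to groups of n = 7. Test compound (30 mg/kg) or fenofibrate positive control (100 mg/kg) was given by daily oral gavage for 21 days; controls received 0.5% CMC-Na vehicle. After a 15 h fast, serum was taken under anesthesia and TC and LDL-C were measured by kit. Mean ± SEM.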

[2] = target: beta-1 adrenergic receptor (Homo sapiens, UniProt P08588); experiment: Calcium mobilization assay, β1 adrenergic receptor antagonist activity; type: cell-based; details: HEK293 β1-AR/Gα16 cells
Outline: (§1)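 HEK293 cells stably co-expressing the receptor and Gα16 were seeded in 96-well plates and grown 24 h. Cells were loaded with 2 μmol/L Fluo-4 AM in HBSS (pH 7.4, BSA 5 g/L, sulfinpyrazone 250 μmol/L) at 37 °C for 45 min. Test compound was added for 10 min at RT, then the respective agonist. Calcium signal was read at ex 485/em 525 nm. IC50 came from nonlinear-regression dose–response curves.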

[3] = system: HepG2 cells; experiment: DiI-LDL uptake assay; type: cell-based, human; details: 5 μmol/L, 24 h, then 20 μg/mL DiI-LDL 4 h, fold of vehicle
Outline: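 Washes: PBS/0.4% albumin ×2, PBS ×3. Isopropanol extraction 20 min RT; fluorescence ex 520/em 570 nm; residual cells lysed in 0.5 mol/L NaOH for protein determination.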

[4] = target: dopamine D2 (Homo sapiens, UniProt P14416); experiment: Calcium mobilization assay, dopamine D2 antagonist activity; type: cell-based; details: HEK293 D2/Gα16 cells
Outline: as §1

[5] = target: dopamine D1 (Homo sapiens, UniProt P21728); experiment: Calcium mobilization assay, dopamine D1 antagonist activity; type: cell-based; details: HEK293 D1/Gα16 cells
Outline: as §1

[6] = target: serotonin 5-HT1B receptor (Homo sapiens, UniProt P28222); experiment: Whole-cell binding assay, 5-HT1B
Outline: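 CHO-K1 cells stably expressing 5-HT1B were seeded at 3 × 10⁴ cells/well and assayed 24 h later. Cells were incubated overnight at 4 °C with 1 nmol/L ³H-GR125743 or ³H-mesulergine plus unlabeled test compound (1.28 nmol/L–100 μmol/L). They were then washed with ice-cold PBS and lysed (PBS, 20 mmol/L Tris-HCl, 1% Triton X-100, pH 7.4). Bound radioactivity was scintillation-counted, and IC50 came from nonlinear regression.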

[7] = target: hERG channel (Homo sapiens, UniProt Q12809); experiment: hERG testing; type: cell-based
Outline: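 FluxOR thallium-flux assay in CHO-hERG-ZG cells kept under G418 and hygromycin B (100 μg/mL each). Cells were plated and held 30 min at RT in the dark, then 16–18 h at 37 °C. Dye loading ran 90 min at RT in the dark, then the medium was swapped for assay buffer and compound added for 20 min at RT in the dark. Fluorescence was recorded every 2 s to 10 s; stimulus buffer was added at 10 s, then recording continued every 1 s to 180 s.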

[8] = Pharmacokinetic profiles in male hamsters; type: in vivo; details: hamster, serum
Outline: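 Male hamsters, n = 3 per group, received test compound either at 20 mg/kg by oral gavage in 0.5% CMC-Na or at 10 mg/kg i.v. in 5% DMSO/10% cremophor EL/85% saline. Blood was drawn at 0, 0.5, 1, 2, 4, 6, 8, 10, 12 and 24 h, and serum was separated at 4000×g for 10 min. Serum levels were measured by LC/MS/MS. Parameters are averages of three runs.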

[9] = system: PCSK9 mRNA; experiment: Real-time PCR of PCSK9 mRNA in HepG2 cells; type: cell-based; details: Homo sapiens, HepG2, 24 h, read-out: IC50 of PCSK9 mRNA expression
[10] = system: PCSK9; experiment: PCSK9 ELISA in HepG2 cells; type: cell-based, human; details: read-out: IC50 of PCSK9 protein expression, 24 h
[11] = system: LDLR; experiment: Western blot analysis of LDLR expression in HepG2 cells; type: cell-based, human; details: 5 μmol/L, 24 h
[12] = system: PCSK9 mRNA; details: read-out: IC50 of decreasing PCSK9 mRNA level; cited from earlier work
[13] = 32 hypercholesterolemic patients, 3 months of treatment; cited from earlier work
[14] = cited from earlier work

serotonin 5-HT1B receptor, sequence (P28222 whole entry): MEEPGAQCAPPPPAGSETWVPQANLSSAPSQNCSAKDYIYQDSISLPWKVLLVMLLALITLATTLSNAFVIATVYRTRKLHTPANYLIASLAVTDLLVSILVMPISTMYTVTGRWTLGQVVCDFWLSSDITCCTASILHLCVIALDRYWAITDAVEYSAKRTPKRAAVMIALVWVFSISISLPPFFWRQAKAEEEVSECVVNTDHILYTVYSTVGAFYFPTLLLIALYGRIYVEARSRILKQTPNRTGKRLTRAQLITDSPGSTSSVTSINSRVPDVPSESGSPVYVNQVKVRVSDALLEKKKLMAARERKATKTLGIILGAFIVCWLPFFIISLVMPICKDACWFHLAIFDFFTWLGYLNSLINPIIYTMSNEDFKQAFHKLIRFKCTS
dopamine D2, sequence (P14416 whole entry): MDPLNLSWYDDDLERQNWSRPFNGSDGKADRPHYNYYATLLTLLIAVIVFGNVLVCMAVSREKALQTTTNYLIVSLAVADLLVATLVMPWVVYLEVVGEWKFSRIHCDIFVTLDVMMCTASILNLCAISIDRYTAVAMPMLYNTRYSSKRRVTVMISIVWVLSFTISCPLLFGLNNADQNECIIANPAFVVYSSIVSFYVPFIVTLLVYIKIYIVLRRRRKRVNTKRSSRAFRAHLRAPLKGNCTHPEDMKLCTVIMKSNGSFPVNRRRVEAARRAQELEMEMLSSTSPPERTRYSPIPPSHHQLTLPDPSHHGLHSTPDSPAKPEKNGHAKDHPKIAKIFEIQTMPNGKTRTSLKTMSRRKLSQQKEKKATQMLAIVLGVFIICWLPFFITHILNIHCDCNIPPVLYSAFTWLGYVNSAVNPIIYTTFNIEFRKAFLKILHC
dopamine D1, sequence (P21728 whole entry): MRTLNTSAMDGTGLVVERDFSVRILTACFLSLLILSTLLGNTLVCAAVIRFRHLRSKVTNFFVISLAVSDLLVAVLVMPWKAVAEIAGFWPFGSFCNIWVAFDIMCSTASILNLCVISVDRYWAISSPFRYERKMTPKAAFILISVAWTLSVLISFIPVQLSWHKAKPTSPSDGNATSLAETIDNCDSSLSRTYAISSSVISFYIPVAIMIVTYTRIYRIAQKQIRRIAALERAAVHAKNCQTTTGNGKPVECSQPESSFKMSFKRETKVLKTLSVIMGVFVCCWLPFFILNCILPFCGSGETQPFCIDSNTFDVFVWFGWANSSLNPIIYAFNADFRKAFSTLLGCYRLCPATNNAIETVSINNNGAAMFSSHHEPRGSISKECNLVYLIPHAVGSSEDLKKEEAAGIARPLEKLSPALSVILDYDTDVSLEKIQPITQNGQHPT
beta-1 adrenergic receptor, sequence (P08588 whole entry, species assumed): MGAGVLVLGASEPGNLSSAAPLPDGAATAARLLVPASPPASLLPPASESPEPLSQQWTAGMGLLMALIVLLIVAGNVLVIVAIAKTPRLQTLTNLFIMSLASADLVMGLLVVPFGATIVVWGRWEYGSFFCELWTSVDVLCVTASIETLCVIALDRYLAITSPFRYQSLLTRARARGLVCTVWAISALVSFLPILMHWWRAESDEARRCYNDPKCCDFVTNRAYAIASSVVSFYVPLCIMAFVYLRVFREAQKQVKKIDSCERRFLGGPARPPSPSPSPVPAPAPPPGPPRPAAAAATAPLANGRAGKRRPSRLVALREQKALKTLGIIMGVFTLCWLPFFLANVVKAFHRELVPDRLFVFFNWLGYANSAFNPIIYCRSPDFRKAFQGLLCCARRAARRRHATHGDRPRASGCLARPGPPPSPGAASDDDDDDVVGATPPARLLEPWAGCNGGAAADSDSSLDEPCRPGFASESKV
hERG channel, sequence (Q12809 whole entry): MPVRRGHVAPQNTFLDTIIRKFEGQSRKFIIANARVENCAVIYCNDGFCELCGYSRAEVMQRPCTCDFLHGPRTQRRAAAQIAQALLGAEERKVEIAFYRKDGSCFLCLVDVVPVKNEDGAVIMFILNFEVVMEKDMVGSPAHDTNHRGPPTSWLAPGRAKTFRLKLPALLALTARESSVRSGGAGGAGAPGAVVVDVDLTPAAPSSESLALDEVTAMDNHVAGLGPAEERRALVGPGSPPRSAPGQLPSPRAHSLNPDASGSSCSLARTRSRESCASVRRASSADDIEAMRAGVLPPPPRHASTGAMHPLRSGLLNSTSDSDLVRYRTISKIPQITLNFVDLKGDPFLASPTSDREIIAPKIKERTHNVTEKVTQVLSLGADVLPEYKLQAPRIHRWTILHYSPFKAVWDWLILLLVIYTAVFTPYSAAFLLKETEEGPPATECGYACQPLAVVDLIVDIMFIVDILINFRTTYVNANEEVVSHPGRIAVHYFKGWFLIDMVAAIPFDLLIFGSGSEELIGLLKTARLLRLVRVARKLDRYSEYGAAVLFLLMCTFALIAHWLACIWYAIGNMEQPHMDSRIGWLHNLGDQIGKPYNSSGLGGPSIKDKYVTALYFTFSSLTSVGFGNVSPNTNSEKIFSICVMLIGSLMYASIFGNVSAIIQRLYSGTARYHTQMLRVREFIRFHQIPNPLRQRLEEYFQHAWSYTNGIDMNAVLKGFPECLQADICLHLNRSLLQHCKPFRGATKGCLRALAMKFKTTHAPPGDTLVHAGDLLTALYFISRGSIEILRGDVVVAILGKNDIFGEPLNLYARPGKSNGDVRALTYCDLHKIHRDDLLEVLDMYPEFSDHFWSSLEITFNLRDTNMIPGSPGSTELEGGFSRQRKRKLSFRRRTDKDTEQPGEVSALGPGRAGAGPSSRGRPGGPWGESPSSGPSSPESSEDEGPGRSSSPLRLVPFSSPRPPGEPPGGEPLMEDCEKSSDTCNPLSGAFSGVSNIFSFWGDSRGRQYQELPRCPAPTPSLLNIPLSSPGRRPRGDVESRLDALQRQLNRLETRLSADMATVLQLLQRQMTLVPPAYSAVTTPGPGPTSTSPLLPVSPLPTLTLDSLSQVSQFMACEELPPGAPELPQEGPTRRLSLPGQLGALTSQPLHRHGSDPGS

CC(C)OC(=O)C(C)(C)Oc1ccc(C(=O)c2ccc(Cl)cc2)cc1 [fenofibrate, reference compound]
decrease of serum LDL-C ([1]; p.o. 100 mg/kg daily): 79.4% | decrease of serum TC ([1]; p.o. 100 mg/kg daily): 71.3%

COc1cc2c(cc1OCc1ccccc1F)C1Cc3c(n(CO)c4ccccc34)CN1CC2 (centres unmarked) [Compound 8, (2-((2-Fluorobenzyl)oxy)-3-methoxy-5,6,14,14a-tetrahydroindolo[3′,2′:4,5]pyrido[2,1-a]isoquinolin-9(8H)-yl)methanol]
IC50 [2]: > 100 µM | DiI-LDL uptake rate (compared to vehicle, mean±SEM) [3]: 1.04±0.04 | IC50 [4]: 17.9 ± 0.86 µM | IC50 [5]: 5.56 ± 0.08 µM | IC50 [6]: 47.2 ± 1.22 µM

COc1ccc2c(c1)c1c(n2CO)CN2CCc3cc(OCc4ccccc4)c(OC)cc3C2C1 (centres unmarked) [Compound 22, (3-(Benzyloxy)-2,12-dimethoxy-5,6,14,14a-tetrahydroindolo[3′,2′:4,5]pyrido[2,1-a]isoquinolin-9(8H)-yl)methanol]
IC50 [7]: 7.99 µM | IC50 [2]: ≥ 100 µM | AUC(0-inf) ([8]; iv, 10 mg/kg): 2090 ng·h/mL | MRT ([8]; iv, 10 mg/kg): 4.13 h | clearance ([8]; iv, 10 mg/kg): 84.1 mL/min/kg | half-life ([8]; iv, 10 mg/kg): 3.61 h | bioavailability ([8]; oral, 20 mg/kg): 21.9% | AUC(0-inf) ([8]; po, 20 mg/kg): 1000 ng·h/mL | Cmax ([8]; po, 20 mg/kg): 169 ng/mL | MRT ([8]; po, 20 mg/kg): 10.3 h | half-life ([8]; po, 20 mg/kg): 6.35 h | IC50 [4]: ≥ 100 µM | IC50 [9]: 1.1 µM | IC50 [5]: ~100 µM | IC50 [10]: 1.34 µM | IC50 [6]: 13.4 ± 0.51 µM | reduction in serum LDL-C ([1]; 30 mg/kg oral gavage daily): 41.4% | reduction in serum TC ([1]; 30 mg/kg oral gavage daily): 36.7% | LDLR expression compared to DMSO [11]: 2.06 fold

COc1ccc2c(c1)c1c(n2CO)CN2CCc3cc(OC)c(OCC(F)(F)F)cc3C2C1 (centres unmarked) [Compound 21, (3,12-Dimethoxy-2-(2,2,2-trifluoroethoxy)-5,6,14,14a-tetrahydroindolo[3′,2′:4,5]pyrido[2,1-a]isoquinolin-9(8H)-yl)methanol]
IC50 [2]: ~100 µM | DiI-LDL uptake rate (compared to vehicle, mean±SEM) [3]: 1.45±0.04^∗∗ | IC50 [4]: ~50 µM | IC50 [5]: 2.35 ± 0.07 µM | IC50 [6]: > 100 µM

COc1ccc2c(c1)c1c(n2CO)CN2CCc3cc(OC)c(OCc4ccc(F)cc4)cc3C2C1 (centres unmarked) [Compound 18, (2-((4-Fluorobenzyl)oxy)-3,12-dimethoxy-5,6,14,14a-tetrahydroindolo[3′,2′:4,5]pyrido[2,1-a]isoquinolin-9(8H)-yl)methanol]
IC50 [2]: ~100 µM | IC50 [4]: > 100 µM | IC50 [5]: 1.71 ± 0.1 µM | IC50 [6]: > 100 µM

COc1ccc2cc3[n+](cc2c1OC)CCc1cc2c(cc1-3)OCO2 [Berberine]
DiI-LDL uptake rate (compared to vehicle, mean±SEM) [3]: 1.38±0.03 | IC50 [12]: 8.04 µM | reduction of LDL-C [13]: 25% | reduction of serum total cholesterol (TC) [13]: 29% | bioavailability (F) [14]: < 1% | oral bioavailability [14]: ~0%
